Laboratory results: ChEMBL document CHEMBL4392853, “Characterising covalent warhead reactivity” (Bioorg Med Chem, 2019)
Calls of active or inactive are those of the source. No cut-off for these calls is given here.

Legend:
[1] = Drug reactivity against serine in PBS buffer by NMR assay
Procedure, shortened: (§1)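 NMR time-course following the warhead in solution with serine, with the amino acid at 10x the warhead concentration (pseudo-first-order). Run at pH 7.4. The rate constant was taken from the gradient of the line. Single determinations.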

[2] = Reversible drug reactivity against serine in PBS buffer by NMR assay; procedure, shortened: as §1
[3] = Reversible drug reactivity against cysteine in PBS buffer by NMR assay
Procedure, shortened: (§2)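 Warhead reactivity toward cysteine was tracked by NMR, measuring the amount of warhead remaining in solution over time. Cysteine was used at 10x the warhead concentration, giving pseudo-first-order conditions. The rate constant is the gradient of the fitted line. Runs were at pH 7.4 and also at pH 9.8. Two warheads were run in triplicate and averaged; the others were run once.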

[4] = Drug reactivity against cysteine in PBS buffer by NMR assay; procedure, shortened: as §2
[5] = Irreversible drug reactivity against cysteine in PBS buffer by NMR assay; procedure, shortened: as §2
[6] = Irreversible drug reactivity against serine in PBS buffer by NMR assay; procedure, shortened: as §1
[7] = Drug reactivity against cysteine in PBS buffer assessed as rate constant by NMR assay
Procedure, shortened: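 Warhead reacted in solution with cysteine held at 10x the warhead concentration, giving pseudo-first-order kinetics. Remaining warhead was followed over time by NMR, and the rate constant was taken from the gradient of the line. Runs were at pH 7.4 and also at pH 9.8. Two warheads were run in triplicate and averaged; all others were run once.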

[8] = Drug reactivity against cysteine in PBS buffer assessed as half life by NMR assay

| Structure (SMILES) | Activity [1] | Activity [2] | Activity [3] | Activity [4] | Activity [5] | Activity [6] | K [7] | T1/2 [8] |
| --- | --- | --- | --- | --- | --- | --- | --- | --- |
| O=C(c1ccccc1)C(F)(F)F | inactive | Active | Active | inactive | – | – | – | – |
| N#Cc1ncccn1 | Active | Active | Active | Active | – | – | – | – |
| COC(=O)Nc1ccccc1 | Active | – | – | Active | – | – | – | – |
| OB1OCc2ccccc21 | inactive | Active | Active | inactive | – | – | – | – |
| C=CC(=O)c1ccccc1 | Active | Active | Active | Active | – | – | – | – |
| C#CC(=O)c1ccccc1 | Active | Active | Active | Active | – | – | – | – |
| O=C1CCN1c1ccccc1 | inactive | – | – | inactive | Active | Active | – | – |
| C=CC(=O)Nc1ccccc1 | Active | Active | Active | Active | – | – | 8.38 ×10⁻⁵ /s | – |
| C=CS(=O)(=O)Nc1ccccc1 | Active | Active | Active | Active | – | – | 6.73 ×10⁻⁴ /s | 17.2 min |
| N#Cc1ccccn1 | inactive | Active | Active | inactive | – | – | – | – |
| N#Cc1ccccc1 | inactive | Active | Active | inactive | – | – | – | – |
| O=S(=O)(F)c1ccccc1 | Active | – | – | Active | – | – | – | – |
| CN(C)C/C=C/C(=O)Nc1ccccc1 | Active | Active | Active | Active | – | – | – | – |
| CC1(C)S[C@@H]2[C@H](N)C(=O)N2[C@H]1C(=O)O | inactive | – | – | inactive | Active | Active | – | – |
| c1ccc(C2CO2)cc1 (stereo not drawn) | Active | Active | Active | Active | – | – | – | – |
| O=C1CC(c2ccccc2)N1 (stereo not drawn) | inactive | – | – | inactive | Active | Active | – | – |
